Measurements published in ChEMBL document CHEMBL3352271, “Antitrypanosomal quinoline alkaloids from the roots of Waltheria indica” (J Nat Prod, 2014).

Columns and labels:
Trypanosoma cruzi = assay: Antitrypanosomal activity against LacZ expressing Trypanosoma cruzi Tuluhaen C2C4 amastigotes; assay type: functional, organism-based
[1] = Selectivity index, ratio of IC50 against rat L6 cells to IC50 against Trypanosoma cruzi Tuluhaen C2C4; assay type: toxicity, cell-based; details: read-out: Ratio IC50
Procedure, shortened: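 Selectivity index calculated as the IC50 for L6 cytotoxicity divided by the IC50 for antitrypanosomal activity against T. cruzi amastigotes (Tulahuen C4).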

[2] = system: Trypanosoma brucei rhodesiense; assay: Antitrypanosomal activity against Trypanosoma brucei rhodesiense STIB900 trypomastigote forms; assay type: functional, organism-based
L6 = assay: Cytotoxicity against rat L6 cells; assay type: cell-based
[3] = system: Trypanosoma brucei brucei; assay: Antitrypanosomal activity against Trypanosoma brucei brucei NYSM bloodstream forms incubated for 46 hrs by alamar blue assay; assay type: functional, organism-based
Procedure, shortened: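 Bloodstream parasites grown in HMI-9 medium with 10% FCS, wild type. Plated at a final density of 0.5 × 10^5 cells/mL with compound dilutions for 46 h, then AlamarBlue added for 2 more h. Fluorescence read at excitation 530 nm, emission 584 nm. IC50 from nonlinear sigmoidal dose–response fit; triplicate runs, reported ± SD.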

With O=C(Cn1ccnc1[N+](=O)[O-])NCc1ccccc1 [BENZNIDAZOLE] as the compound, how does the IC50 (Trypanosoma cruzi) read?
The IC50 was 2.9 µM.

With COc1c(C)n(OC)c2c(c1=O)[C@@H](CCCCCc1ccccc1)CC[C@H]2OC as the compound, how does the selectivity ratio [1] read?
The selectivity ratio was 6.5.

And the IC50 [2]?
Its IC50 is 35.9 µM.

And the IC50 (L6)?
The IC50 was 0.26 µM.

What about the IC50 (Trypanosoma cruzi) of the same compound?
The IC50 was 0.04 µM.

Which selectivity ratio [1] does the source give for CCCCCCCC[C@@H]1CCCc2[nH]c(C)c(OC)c(=O)c21 here?
Its selectivity ratio is 1.5.

And the IC50 [2]?
Its IC50 is 32.6 µM.

What about the IC50 (L6) of the same compound?
Its IC50 is 0.75 µM.

What about the IC50 (Trypanosoma cruzi) of the same compound?
The IC50 was 0.49 µM.

What about the IC50 [3] of the same compound?
Its IC50 is greater than 100 µM.

Which selectivity ratio [1] does the source give for CCCCCCCC[C@H]1CC[C@@H](OC)c2[nH]c(C)c(OC)c(=O)c21 here?
Its selectivity ratio is 4.

And the IC50 [2]?
Its IC50 is 38.5 µM.

What about the IC50 (L6) of the same compound?
The IC50 was 0.91 µM.

And the IC50 (Trypanosoma cruzi)?
The IC50 was 0.23 µM.

What about the IC50 [3] of the same compound?
The IC50 was 80.3 µM.

With CCCCCCCC[C@H]1CC[C@@H](OC)c2c1c(=O)c(OC)c(C)n2OC as the compound, how does the selectivity ratio [1] read?
The selectivity ratio was 1.8.

And the IC50 [2]?
The IC50 was 45.8 µM.

And the IC50 (L6)?
The IC50 was 0.07 µM.

And the IC50 (Trypanosoma cruzi)?
The IC50 was 0.04 µM.

What about the IC50 [3] of the same compound?
Its IC50 is greater than 100 µM.

With CCCCCCCC[C@@H]1CCCc2c1c(=O)c(OC)c(CO)n2OC as the compound, how does the selectivity ratio [1] read?
The selectivity ratio was 10.1.

And the IC50 [2]?
Its IC50 is 87.9 µM.

What about the IC50 (L6) of the same compound?
The IC50 was 22.1 µM.

What about the IC50 (Trypanosoma cruzi) of the same compound?
The IC50 was 2.2 µM.

And the IC50 [3]?
The IC50 was greater than 100 µM.

Which IC50 [3] does the source give for Cc1ccc(C(=O)Nc2ccc(S(=O)(=O)O)c3cc(S(=O)(=O)O)cc(S(=O)(=O)O)c23)cc1NC(=O)c1cccc(NC(=O)Nc2cccc(C(=O)Nc3cc(C(=O)Nc4ccc(S(=O)(=O)O)c5cc(S(=O)(=O)O)cc(S(=O)(=O)O)c45)ccc3C)c2)c1 [SURAMIN] here?
Its IC50 is 0.31 µM.

Which results are given for CCCCCCCCc1ccc(OC)c2[nH]c(C)c(OC)c(=O)c12?
selectivity ratio [1]: 22.7; IC50 [2]: 38.6 µM; IC50 (L6): 25.7 µM; IC50 (Trypanosoma cruzi): 1.1 µM; IC50 [3]: 31 µM

With COc1c(OC)c(C)[n+]([O-])c2c1[C@H](CCCCCc1ccccc1)CCC2 as the compound, how does the selectivity ratio [1] read?
The selectivity ratio was 13.5.

And the IC50 [2]?
The IC50 was 55.7 µM.

What about the IC50 (L6) of the same compound?
Its IC50 is 41.1 µM.

What about the IC50 (Trypanosoma cruzi) of the same compound?
The IC50 was 3.1 µM.

For CCCCCCCC[C@H]1CCCc2c1c(=O)c(OC)c(C)n2OC, which selectivity ratio [1] is on record?
Its selectivity ratio is 1.9.

What about the IC50 [2] of the same compound?
Its IC50 is 53.3 µM.

What about the IC50 (L6) of the same compound?
The IC50 was 0.19 µM.

What about the IC50 (Trypanosoma cruzi) of the same compound?
The IC50 was 0.1 µM.

And the IC50 [3]?
Its IC50 is greater than 100 µM.

With CCCCCCCC[C@H]1CCC(=O)c2[nH]c(C)c(OC)c(=O)c21 as the compound, how does the selectivity ratio [1] read?
The selectivity ratio was 1080.

And the IC50 [2]?
Its IC50 is 14.3 µM.

And the IC50 (L6)?
Its IC50 is 184 µM.

What about the IC50 (Trypanosoma cruzi) of the same compound?
Its IC50 is 0.17 µM.

What about the IC50 [3] of the same compound?
The IC50 was greater than 100 µM.

Which results are given for COc1c(C)n(OC)c2c(c1=O)[C@@H](CCCCCc1ccccc1)CCC2?
selectivity ratio [1]: 33.8; IC50 [2]: 30.4 µM; IC50 (L6): 0.64 µM; IC50 (Trypanosoma cruzi): 0.02 µM; IC50 [3]: 24.1 µM
